This note sets out measurements from the EternaBench riboswitch data.

The subject of the data set is MS2 coat protein. Briefly: apparent Kd, MS2 coat protein; higher = weaker binding; RNA-MaP array; FMN 200 µM where present. The gist of the method:
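Binding was read on Illumina sequencing-chip clusters where stalled E. coli RNA polymerase had transcribed each design. A titration of SNAP-549-labelled MS2 coat protein began at 0.7 or 1.5 nM and doubled to 3 µM, once without ligand and once with constant ligand, in 100 mM Tris-HCl pH 7.5, 80 mM KCl, 4 mM MgCl2, BSA, DTT, yeast tRNA and Tween-20. The apparent Kd is the median of filtered per-cluster binding-curve fits, based on green signal normalised to red-channel RNA signal and control-cluster median Fmax.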

[1] abbreviates: designed as: OFF switch for flavin mononucleotide, no ligand.
[2] abbreviates: ligand present: flavin mononucleotide, designed as: OFF switch for flavin mononucleotide.
The mark [3] stands for this setting: designed as: ON switch for flavin mononucleotide, no ligand.
Where [4] appears, read: ligand present: flavin mononucleotide, designed as: ON switch for flavin mononucleotide.

Regarding “UCUUACUGAGGAUAUACUUAGAUUUACAUGAGGAUCACCCAUGUUCCUCUAUGUAUAUAUGUAGAAGGCAGAAGUU”, the apparent Kd – broadly, a dissociation constant that holds for the conditions of the assay – is 25.4 nM under setting [1] and 158 nM under setting [2].
As to “CGUGUUGACGAAGGAUAUGGAUACAUGAGGAUCACCCAUGUAUAUUUUGUGAUCAAGUUUAAGAUCCAGAAGGUCGUUGACACG”, the “apparent Kd” value under setting [1] worked out at 77.6 nM and the “apparent Kd” value under setting [2] was found to be 131 nM.
The matching figures for “CGUUGUUAAGGAUAUGGACUCUUGAACAUGAGGAUCACCCAUGUGCGCGUGGUCUAAAUACCAGAAGGUGGCCGCC”: 31.7 nM and 29.3 nM.
Consider “UUAAUUAAUUAAUUAUACAUGAGGAUCACCCAUGUAAGUGAUCAGGAUAUCAGCUCGAUUAGAGCUGAGAAGGGAUCCAUGUAA”, for which the “apparent Kd” value is, setting by setting: under setting [3], 109 nM; under setting [4], 81.3 nM.
For “AGCUAAGAGUUAAUUGUGACAGUGAGAAGGCAAUAGUUUGUGACCGACAUGAGGAUCACCCAUGUUGAGGAUAUCACUAGCUAC”, the “apparent Kd” value under setting [1] came to 6.83 nM and the “apparent Kd” value under setting [2] came out at 19.4 nM.
Turning to “AGUUAAUAUCGAGGAUAUCUCAUGGAUACAUGAGGAUCACCCAUGUGAAUGGGAGAAGGCGAUAUUAACAGCAUGUUACAUGCA”, the “apparent Kd” value was found to be 32 nM under setting [3] and 7.05 nM under setting [4].
“ACAUGAGGAUCACCCAUGUUUUUUGGGUACUCUUGAUACAGCAAGGAUAUGCAUUAUUUAUGUACGCAGAAGGUGCAUUACGUC”: the “apparent Kd” value under setting [1] turned out to be 920 nM and the “apparent Kd” value under setting [2] amounted to 853 nM.
With “AAUGAGCGAGGAUAUGCAACUGUAUGACCUACGUGUGCCAGACAUGAGGAUCACCCAUGUAGAAGGUGCUUUCC”, the “apparent Kd” value is, setting by setting: under setting [1], 59.7 nM; under setting [2], 51.3 nM.
Take “GGGUACCUGACAUGAGGAUCACCCAUGUCGUGCCUCUGCGGCAAGGAUAUGAUCGCUCGUGUAGGUCAGAAGGUGCCGUUGUUA”: the “apparent Kd” value was determined as 66.2 nM under setting [3] and 6.7 nM under setting [4].
On to “CGUGAACAUGAGGAUCACCCAUGUGAAAAACGUAGAGGAUAUGUCACAUGAGUGUAAAAGACAGAAGGCUAUCGUG”, for which the “apparent Kd” value runs as follows: under setting [3], 151 nM; under setting [4], 27.1 nM.
For “CGACGUUGAGAGAAGGAGUAAAAUACAUGAGGAUCACCCAUGUCAGGUGCUAGGAUAUCUUCGCGUGGCAGGGUCGGCCCGUGU”, the “apparent Kd” value was found to be 66 nM under setting [3] and 14.3 nM under setting [4].
Regarding “UUGUUAAGAGGAUAUACAUGAGGAUCACCCAUGUGAGAAGUCCAGGGCGUAUUUUCUUGUAGAAGGUUUAGCCC”, the “apparent Kd” value is, setting by setting: under setting [1], 25.1 nM; under setting [2], 15.8 nM.
The corresponding values for “GUACAGUAGUGAGGAUAUACGAGAUCGAUAGAUCGGCGAUCCAAUUAUACAUGAGGAUCACCCAUGUAGAAGGCACUUCUGUAC” are 8.37 nM and 66.9 nM.
As for “UAGGUCAUCUGAGGAUAUCGAACUCAAAGGCUACGAGAAGGCAGACUGACAUGAGGAUCACCCAUGUACCGGGAAGAUGCCUCC”, the “apparent Kd” value reads like this: under setting [1], 14.6 nM; under setting [2], 130 nM.
On to “AAAUAGUUAGGAUAUACAUGAGGAUCACCCAUGUGGACUGAUGGCGAUUGAUUCAGUGGUAGAAGGGACUCAAA”, for which the “apparent Kd” value reads like this: under setting [1], 37.4 nM; under setting [2], 56.4 nM.
For the sequence “GGUGGGUUGCUGCCGGCACAUGAGGAUCACCCAUGUUUUGGGAAGGAUAUGGUACCUUUUUGGUGCCAGAAGGUCCCGUUGGUG”, the “apparent Kd” value was determined as 733 nM under setting [3] and 1000 nM under setting [4].
As for “CUCUUGUGAGGAUAUCAGUAGUAAAAAAAUAAAAUUACUACUGAGAAGGCACAUGAGGAUCACCCAUGUACCUU”, the “apparent Kd” value reads like this: under setting [1], 22.9 nM; under setting [2], 22.7 nM.
On to “ACAUGAAAUCGAGGAUAUGCAAAAAAAAAAAAAGCAGAAGGCGAAAAAAAAACUCGAAAAAACAUGAGGAUCACCCAUGUAAAA”, for which the “apparent Kd” value reads like this: under setting [1], 26.4 nM; under setting [2], 22.9 nM.
The corresponding values for “ACCUAUGAGGAGGAUAUACGGUGCGAAAGGAAGGUAGAAGGCUUCACAUGAGGAUCACCCAUGUCUAUAAGCGA” are 30.9 nM and 29.5 nM.
Take “ACUGGUCGAGGAUAUACAUUCGUGCUUCGGCACGUAAGGUCACAUGAGGAUCACCCAUGUAGAAGGCGACCAGU”: the “apparent Kd” value by setting is: under setting [1], 40.1 nM; under setting [2], 207 nM.
The matching figures for “AAUCUGUAGCAGAAGGUCAUUUUUAUAAAUAAGCUGGUGACAUGAGGAUCACCCAUGUAAAGGUUGAAGGAUAUGCAUUCUAUU”: 90.5 nM and 343 nM.
The matching figures for “UUUUACCGAGGAUAUACAUAUAAAUAAUAAUCCUCAUUAUUACAUGAGGAUCACCCAUGUAGAAGGCGGAUUUU”: 89.2 nM and 66.8 nM.
Take “AAGAAACAUGAGGAUCACCCAUGUGAGGAUAUGAGCAAGAAAAGAAAAGAAAGAAGAAUCAGAAGGCACAAAGG”: the “apparent Kd” value by setting is: under setting [1], 39.6 nM; under setting [2], 75.7 nM.
“GUAGCAUACCAAGGAUAUUUAGGGCUUUGAUAGACAUGAGGAUCACCCAUGUGGCGUUAGUCACGGGAGAAGGUGGUAUGCUAC”: the “apparent Kd” value is, setting by setting: under setting [3], 383 nM; under setting [4], 81.9 nM.
Consider “UGGACUGGGCAGAAGGGACAUGAGGAUCACCCAUGUCUUGGGCUACUUCAGUCAGGAUAUGCCCAUUGAAUAUCCGUGCAACAA”, for which the “apparent Kd” value runs as follows: under setting [1], 15.4 nM; under setting [2], 76.9 nM.
Turning to “GGAGGACAUGAGGAUCACCCAUGUGGAUGGGCGCUAGGAUAUGCGAGAGGAGGGAGUGGAGCAGAAGGAGUGGGUU”, the “apparent Kd” value runs as follows: under setting [3], 65.6 nM; under setting [4], 57.5 nM.
Consider “UGUCGGAGCAGAGGAUAUUACAUGAGGAUCACCCAUGUAUGAACCAAUAGCUGGAAACAGCAAUGUAAGAAGGCUGCUCCGACG”, for which the “apparent Kd” value came out at 12.9 nM under setting [1] and 157 nM under setting [2].
As to “ACUACGUUAGCGAUAUGAUCGAGAGAUCAUGUCGCUAUAUUUAGAAGGACAUGAGGAUCACCCAUGUAGGAUAUGGGUCGUGGA”, the “apparent Kd” value under setting [3] was 158 nM and the “apparent Kd” value under setting [4] is 35.7 nM.
Consider “UUUGCAUUCCGAGGAUAUUCAUUUAUUGUCUUCACAUGAGGAUCACCCAUGUGGCGCUUGCGCCGGGAGAAGGCGGUUUGCUUU”, for which the “apparent Kd” value reads like this: under setting [3], 21.7 nM; under setting [4], 24.9 nM.
As to “CCAUGGUGGGCAGGAUAUCGUCCAGCUUGCAGACGAGAAGGGCUUAAACAUGAGGAUCACCCAUGUGAAAAGCGGGUUGUCCAA”, the “apparent Kd” value under setting [1] came out at 26.5 nM and the “apparent Kd” value under setting [2] came out at 131 nM.
In the case of “GCGAUUGCGUAGAAGGUACUAUAAAAUACACUGUAAGGAUAUACAAACAUGAGGAUCACCCAUGUAAAUGGAAUUUGCAAUCGC”, the “apparent Kd” value is 7.8 nM under setting [3] and 6.43 nM under setting [4].
The corresponding values for “AUUAUUAAUGCAGGAUAUGAUUAACAUGAGGAUCACCCAUGUGGUGUUGUGAGUAAGGAGAGUGAUCAGAAGGGCAUUUUUUUU” are 493 nM and 695 nM.
With “CUGUGACGGUGCGCAAGUGGACGUAGAAGGGUCACAUGAGGAUCACCCAUGUGGGCCUGCGAGUGACAGGAUAUACGUUCGUGC”, the “apparent Kd” value by setting is: under setting [1], 15 nM; under setting [2], 57 nM.
The corresponding values for “AAAAAGACAGGAUAUACAUGAAAAAAAAAAAAAAAAAAAAAACAUGAGGAUCACCCAUGUAGAAGGGUCAAAAA” are 111 nM and 106 nM.
The matching figures for “UAUGUAUUCGUAGGAUAUCCGUUAAAACCGUGUGGAGAAGGACGAACAUGAGGAUCACCCAUGUAUCAUGGUGUAGACAAUUUU”: 170 nM and 460 nM.
Turning to “UCAUGAUAUGUAGGAUAUCACAAUAAUUGAUUAAUAUAUGAAUAUAGAAUUUGAGAAGGACAUUUACAUGAGGAUCACCCAUGU”, the “apparent Kd” value under setting [1] is 14.8 nM and the “apparent Kd” value under setting [2] amounted to 12.3 nM.
